# High-throughput results: PubChem BioAssay, several laboratories
# Sampled rows, rich in hits. Any-hit rate of the full collection: about 2.2%.
# FXIIa inh: factor XIIa (human) inhibition. purified FXIIa, Boc-QGR-AMC fluorogenic substrate, 2 h. inhibition, % at 5 µM. 220,000 tested, 0.3% active. AID 800; in the data active means inhibition above about 40%;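 further: 0% = enzyme with no compound and 100% = blank without enzyme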
# Target sequence (P00748 20-372 limits assumed): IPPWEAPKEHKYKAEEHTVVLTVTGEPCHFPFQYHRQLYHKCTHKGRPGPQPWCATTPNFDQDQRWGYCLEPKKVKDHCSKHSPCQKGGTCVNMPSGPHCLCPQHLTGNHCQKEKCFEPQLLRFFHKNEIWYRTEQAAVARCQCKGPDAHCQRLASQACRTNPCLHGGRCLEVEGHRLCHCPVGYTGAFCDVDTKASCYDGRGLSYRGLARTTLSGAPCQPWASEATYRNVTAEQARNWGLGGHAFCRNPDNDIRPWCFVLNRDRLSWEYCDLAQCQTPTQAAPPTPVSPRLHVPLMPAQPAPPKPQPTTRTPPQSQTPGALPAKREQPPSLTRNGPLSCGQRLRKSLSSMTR
# Target sequence (P00748 373-615 limits assumed): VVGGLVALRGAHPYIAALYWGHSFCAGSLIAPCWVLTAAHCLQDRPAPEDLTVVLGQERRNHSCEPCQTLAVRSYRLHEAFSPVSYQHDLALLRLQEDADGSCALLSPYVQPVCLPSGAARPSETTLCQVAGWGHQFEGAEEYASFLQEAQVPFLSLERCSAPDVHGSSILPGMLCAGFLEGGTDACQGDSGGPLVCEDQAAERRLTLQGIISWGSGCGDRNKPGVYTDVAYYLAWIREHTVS
# Wee1 degr inh: inhibitors of human Wee1 degradation; P30291; HeLa Luc-Wee1K328M stability, luciferase luminescence; 100% = proteasome inhibitor MG132 effect; reporter increase, % at 5 µM; 220,000 tested, 1.2% active; AID 1321;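 active means activation above the mean of all tested compounds plus 3 SD, set per screening run, cut at about 8.8% in these data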;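 further: cells exposed to compound for 20 h before luminescence read; 0% = DMSO alone and 100% = MG132 at 30 µM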
# Thrombin inh: blocks human thrombin protease activity; alpha-thrombin, Boc-VPR-AMC fluorogenic substrate cleavage; AID 1046; inhibition, % at 5 µM; 220,000 tested, 0.26% active;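 active means inhibition at or above 40%; inactive means inhibition below 40%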;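 further: 0% = enzyme with no compound and 100% = wells without enzyme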
#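 Assay system: human alpha-thrombin enzyme. Reagent: Boc-VPR-AMC substrate, 15 µM final. Compound dosing: one concentration per compound, 5 µM, with 0.2% DMSO. Incubation: room-temperature reaction. Technique: AMC fluorescence, 355/460 nm. Measure: % inhibition relative to enzyme controls and enzyme-free blanks.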
# KLK5 inh: inhibitors of human kallikrein 5. Q9Y337. inhibition, % at 5 µM. 210,000 tested, 0.59% active. AID 873. recombinant hK5, fluorogenic AMC substrate cleavage;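 active means inhibition of 40% or more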;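 further: 0% = enzyme controls without compound and 100% = no-enzyme blanks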
# FXIa inh 1536: blocks human coagulation factor XIa protease activity; P03951; purified FXIa, Boc-Glu-Ala-Arg-AMC fluorogenic substrate; inhibition, % at 5 µM; 220,000 tested, 0.14% active;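 active means inhibition of at least 40%; inactive means inhibition below 40%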;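 further: fluorescence of freed AMC excited at 355 nm; 0% = enzyme without compound and 100% = no enzyme blank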
# Starred values were filed as active, the others as inactive; · = no result given.
SMILES,FXIIa inh,Wee1 degr inh,Thrombin inh,KLK5 inh,FXIa inh 1536
Cn1c(CNC(=O)Nc2ccccc2Cl)nnc1SCc1ccccc1,16.6,-3.4,24.8,43.3*,18.2
CN(C)c1ccc(C(=S)N2CCCCCC2)cc1,7.0,1.1,1.6,2.6,-0.7
CN(C)c1ccc(C(=S)N2CCOCC2)cc1,45.0*,3.9,-6.8,-4.5,12.0
Cc1cc(C)c2[nH]c(=O)c(CN(Cc3nnnn3C3CCCC3)C3CCCCC3)cc2c1,-5.0,0.5,3.1,41.7*,-2.2
O=C(OCc1nnc(-c2ccc(Cl)cc2)o1)C12CC3CC(CC(O)(C3)C1)C2,4.9,9.8*,-3.5,13.1,-0.5
Nc1ccccc1C(=O)NCCN1CCNC1=O,6.2,-0.7,0.2,3.0,3.6
CCOc1ccc(NC(=S)N=Nc2c(O)[nH]c3ccccc23)cc1,5.7,-1.0,-2.7,-6.4,-1.1
CS(=O)(=O)N(Cc1ccco1)CC(O)Cn1c2ccccc2c2ccccc21 (stereo not given),1.7,-1.6,38.2,43.6*,13.1
Cc1cc2c(c(=O)n1C)C(Cc1ccccc1)C(C#N)=C(N)O2 (stereo not given),45.4*,-2.7,-1.8,11.1,14.3
CCC(=O)N1COC[C@@H]1Cc1ccccc1,20.1,3.2,-0.6,-8.2,8.0
COc1ccc(CCN2C(=NC(=O)CCC(=O)O)SC3CS(=O)(=O)CC32)cc1OC (stereo not given),4.3,-2.8,-3.9,-22.0,4.3
CCN(CC)c1ccc(C(=O)OCc2c(C)noc2C)cc1,6.8,-1.2,-5.1,0.5,2.4
CC(=O)N1CCc2c(sc(NC(=O)C3CC3)c2-c2nc3ccccc3s2)C1,51.1*,-1.8,-2.9,-8.4,0.1
COc1ccccc1NS(=O)(=O)c1cccc(C(=O)N/N=C2\CC(=O)CC(C)(C)C2)c1,-2.0,3.0,-9.5,-29.8,-3.4
O=c1[nH]nc(SCCS(=O)(=O)c2ccc(F)cc2)n1-c1ccc2c(c1)OCCO2,2.3,-1.1,-1.5,-3.7,-5.5
CCOC(=O)CC(=O)CSc1nc(C)cc(-c2cccnc2)c1C#N,16.2,-1.1,1.4,-14.1,2.3
CC(NC(=O)C1CCN(S(=O)(=O)N2CCC3(CC2)OCCO3)CC1)c1ccccc1 (stereo not given),1.5,10.7*,-5.3,-6.9,6.8
Cc1occc1C(=O)N/N=C/C=C\c1ccccc1[N+](=O)[O-],15.4,2.2,1.8,3.1,3.4
CC(C)N(C)CCOC(=O)/C=C/c1ccccc1,14.9,-1.2,6.1,40.6*,-3.7
Cc1sc2cc(-c3cccc([N+](=O)[O-])c3)c(-c3cccc([N+](=O)[O-])c3)c[n+]2c1C,16.2,-2.5,1.3,-22.9,6.8
COc1ccc(Br)cc1CNC(=O)CCN1C(=O)COc2ccccc21,12.3,10.6*,-0.2,-3.1,-1.1
CCCCC1C(C#N)=C(C)NC2=C1C(=O)CC(C)(C)C2 (stereo not given),5.6,0.1,1.9,-57.5,-7.7
CCC1(C)Cc2ccccc2-c2[nH][nH]c(=O)c21 (stereo not given),0.3,3.8,-5.5,·,-2.8
N#Cc1cnn(Cc2ccc(Cl)cc2)c1N,57.6*,-2.3,0.2,8.7,36.2
NC(=O)C1(N2CCCCC2)CCN(C(=O)CSc2nc3ccccc3s2)CC1,11.5,-1.8,26.3,59.5*,8.7
SMILES,FXIIa inh,Wee1 degr inh,Thrombin inh,KLK5 inh,FXIa inh 1536
COCCOc1nc2ccccc2nc1C,19.9,-2.1,3.5,-22.7,7.8
O=C(CN1CCN(c2ccccn2)CC1)Nc1ccc(Oc2ccccc2)cc1,56.2*,0.0,1.7,-6.9,27.4
Cc1ccc(S(=O)(=O)N2CCCCC2)cc1NC(=O)c1ccccn1,5.2,-4.3,3.4,0.9,-2.2
COc1ccc2c(c1)CCc1c(C(=O)NCc3ccc(F)cc3)noc1-2,49.1*,0.0,-2.8,-7.4,6.1
CC(C)CN(CCOc1cccc(N2C(=O)C3=C(CCCC3)C2=O)c1)CC(C)C,17.6,9.0*,2.7,-13.8,7.8
CN(C)c1ccc(-c2nnn(CC(=O)Nc3ccccc3N3CCOCC3)n2)cc1,8.3,4.1,8.3,66.0*,4.5
O=C(CSc1ccccn1)C12CC3CC(CC(C3)C1)C2,10.4,0.6,0.0,0.7,-0.6
CCOC(=O)N/N=C/C=C/c1ccccc1[N+](=O)[O-],·,9.2*,0.2,1.5,-2.4
COc1ccc(-c2csc(NC(=O)CN3C(=O)CCC3=O)n2)cc1OC,5.6,10.7*,0.0,-4.5,9.2
COc1cc2c3c(c1OC)C1(C=CC(=NO)C=C1)CC3N(C(C)=O)CC2 (stereo not given),3.4,10.4*,-3.6,3.0,-0.5
